KCNK9 inh = inhibitors of human KCNK9 two-pore domain potassium channel | Q9NPC2 | HEK293 KCNK9, FluxOR thallium flux fluorescence; active compounds read low | B-score at 10 µM | actives 1.2% (n = 310,000);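 active = ratio B-score over 3 SD below the library mean, with starting fluorescence within 5 SD of its mean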;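 also: negative B-score means less thallium flux so channel inhibition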
KCNK3 block = human KCNK3 channel inhibition, primary screen; O14649; CHO-KCNK3 thallium flux, FluxOR fluorescence; active compounds read low; B-score at 10 µM; actives 0.84% (n = 340,000);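 active = B-score under library mean minus 4 SD, starting fluorescence ratio at most library mean plus 5 SD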;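 also: more negative B-score means stronger inhibition of thallium flux through KCNK3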
Target sequence (O14649 whole entry, looked up): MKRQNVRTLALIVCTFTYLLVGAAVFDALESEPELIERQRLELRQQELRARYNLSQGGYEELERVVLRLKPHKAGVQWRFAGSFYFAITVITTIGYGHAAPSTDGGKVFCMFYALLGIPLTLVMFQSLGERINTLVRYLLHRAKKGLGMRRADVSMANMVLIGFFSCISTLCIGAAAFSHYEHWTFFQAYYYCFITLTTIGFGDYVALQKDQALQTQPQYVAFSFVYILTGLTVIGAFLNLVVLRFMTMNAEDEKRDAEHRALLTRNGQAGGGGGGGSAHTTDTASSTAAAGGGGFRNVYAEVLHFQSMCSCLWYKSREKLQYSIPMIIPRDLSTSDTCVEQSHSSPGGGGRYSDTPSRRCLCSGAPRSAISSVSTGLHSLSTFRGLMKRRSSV
KCNQ1 inh = inhibitors of human KCNQ1 potassium channel. B-score at 10 µM. CHO-K1 KCNQ1, FluxOR thallium flux fluorescence; active compounds read high. P51787. actives 1.3% (n = 310,000);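 active = compounds whose thallium flux B-score, printed positive for inhibition, exceeds three library SD while starting fluorescence stays within three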;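 also: channel opened by potassium depolarization with thallium stimulus after 20 min compound exposure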
KCNQ1 pot = potentiates or activates the human KCNQ1 potassium channel | actives 0.35% (n = 310,000) | CHO-K1 KCNQ1, thallium flux FluxOR fluorescence; active compounds read high | B-score at 10 µM | P51787;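 active = fluorescence ratio B-score, a plate-corrected score, at least three library SD, with initial intensity B-score within 5 SD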
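Medium – assay buffer, equal DMSO in all wells · Material – CHO-K1 cell line with stable KCNQ1 potassium channel expression · Signal – kinetic FluxOR thallium fluorescence, 10-s 1-Hz baseline, 110-s post-stimulus read · Compound – single concentration per compound, DMSO matched to controls · Schedule – 37 °C overnight plating, 90-min dark dye load, 20-min compound pretreatment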
Kir21 block = blocks the mouse Kir2.1 inward-rectifier potassium channel; HEK293-Kir2.1, FluxOR thallium flux fluorescence; active compounds read low; B-score at 10 µM; actives 0.85% (n = 310,000); AID 1672;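 active = fluorescence ratio B-score at or below minus 3 SD of library scores, with starting-brightness B-score within 2 SD, cut at about -4.2 in these data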;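 also: channel flux triggered by added potassium and thallium sulfate stimulus; B-score of peak minus minimum fluorescence over baseline after thallium stimulus; more negative B-score means stronger Kir2.1 block with less thallium influx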
hERG protect = hERG (human) protection from proarrhythmic block; activation (rescue from dofetilide block), less the hit threshold, % at 10 µM; CHO-hERG, FluxOR thallium flux, dofetilide IC70 present; AID 1511; actives 0.51% (n = 310,000); Q12809;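 active = activation above the mean of controls blocked by dofetilide plus 5 SD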;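 also: thallium influx through hERG after potassium depolarization seen as dye fluorescence rise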
Numbers stand for hits; n = inactive; x = no result given. The list is not random: actives were taken first. Their share in the collection is about 3.7%.

SMILES	KCNK9 inh	KCNK3 block	KCNQ1 inh	KCNQ1 pot	Kir21 block	hERG protect
C/C(=N\NC(=O)C1COc2ccccc2O1)c1ccc(N2CCOCC2)cc1 (stereo unspecified)	n	n	n	30	n	5.6
OC(c1ccccc1)C(NCCNCc1ccccc1)c1ccccc1 (stereo unspecified)	x	n	x	x	x	x
O=Cc1ccnc(-c2ccc(OC(=O)c3ccco3)cc2)n1	n	n	n	n	-5.41	n
COc1ccc(S(=O)(=O)N(C)C[C@H]2Oc3c(cccc3N(C)C)C(=O)N([C@H](C)CO)C[C@@H]2C)cc1	x	n	x	x	x	x
CCOCCCNCc1ccc(OC)cc1	n	n	n	n	n	n
CCOC(=O)c1c(CSc2ccccc2)n(C)c2cc(Br)c(OC)c(O)c12	n	n	6	n	n	n
O=C(N/N=C/c1ccc2ncccc2c1)c1ccco1	n	n	6	n	n	n
COc1ccc2c(c1OC)C(=O)OC2Nc1nc(-c2ccc(-c3ccccc3)cc2)cs1 (stereo unspecified)	-7.1	n	n	n	n	n
N#CC1=C(N)N(c2ccccc2)C(c2cccc([N+](=O)[O-])c2)C1(C#N)C#N (stereo unspecified)	n	n	n	n	-9.7	n
O=C(COC(=O)c1ccc2c(c1)C(=O)N(Cc1ccco1)C2=O)NCC(F)(F)F	n	n	n	n	n	n
CCN(CC(=O)Nc1cc(Cl)ccc1C)c1ncnc2sc(C)c(C)c12	-6.6	n	n	n	n	n
Cc1ccccc1-n1c(C)cc(/C=N/NC(=O)c2ccncc2)c1C	n	n	n	11	n	n
O=C(CCCc1nc2ccccc2s1)NCc1ccccc1	n	n	n	n	n	n
O=C(NCCc1ccccn1)c1n[nH]c(=O)c2ccccc12	n	n	n	n	n	n
O=C(Cc1cccc(NC(=O)C2CCCN(C(=O)C3CCCCC3)C2)c1)Nc1ccc(C(=O)N2CCCCC2)cc1 (stereo unspecified)	x	n	x	x	x	x
COc1ccc(C(CCNCc2ccc(OC(C)C)cc2)C(C)C)cc1 (stereo unspecified)	n	n	n	n	-4.5	n
COC(c1ccc(Cl)cc1)(c1ccc(Cl)cc1)C(Oc1nc(C)cc(C)n1)C(=O)O (stereo unspecified)	n	n	n	n	n	n
Cc1cccc(NC(=O)c2cc([N+](=O)[O-])ccc2NC2CCCCC2)c1	n	n	n	n	n	n
Cc1ccc(OCC(O)Cn2c(=N)n(CCN3CCCCC3)c3ccccc32)cc1 (stereo unspecified)	n	n	n	n	-4.3	n
CCOC(=O)c1[nH]c(C)c(C(=O)OCC(=O)N(Cc2ccccc2)C(C)C)c1C	x	n	x	x	x	x
CN(C)S(=O)(=O)c1cc([N+](=O)[O-])ccc1N1CCCCCC1	n	n	n	n	-4.6	n
O=C(N/N=C/c1ccccn1)c1cc(-c2ccc(Cl)cc2)nc2ccccc12	n	n	n	n	n	n
CN(C)Cc1ccccc1C(O)(c1ccccc1)c1ccccc1	n	n	n	n	-4.74	n
N#C/C(=C(/O)CCl)c1nc(-c2ccccc2)cs1	n	n	n	n	n	n
COc1ccc(OC)c(NC(=O)COC(=O)COc2ccc(Nc3ccccc3)cc2)c1	x	n	x	x	x	x
SMILES	KCNK9 inh	KCNK3 block	KCNQ1 inh	KCNQ1 pot	Kir21 block	hERG protect
CN(NS(=O)(=O)c1ccc(Cl)cc1)c1nc(C(F)(F)F)nc2ccccc12	-7.6	n	n	n	n	n
COCCNC(=O)C(C)OC(=O)c1cc2sccc2n1C (stereo unspecified)	n	n	n	n	n	5.7
COc1ccc(C(=O)NCCc2nnc(SCc3nc4ccccc4c(=O)[nH]3)n2C)cc1	n	n	n	n	n	n
COc1cccc(/C=C/c2n[nH]c(=O)c(C#N)c2C)c1	n	n	n	n	n	n
CCOC(=O)c1cc2c(c(CCO)n1)[C@@H](CCO)N(S(=O)(=O)C(C)(C)C)C2	x	n	x	x	x	x
O=C(NNS(=O)(=O)c1ccccc1[N+](=O)[O-])c1cccnc1	n	n	n	n	n	n
CCc1ccc(C(O)(CNCc2ccccc2)c2ccccc2)cc1 (stereo unspecified)	n	n	n	n	-8.9	n
O=C(Nc1ccc(Cl)c(S(=O)(=O)N2CCCC2)c1)c1cc(=O)[nH]c2ccccc12	x	n	x	x	x	x
CC(Oc1cccc(Cl)c1)C(=O)NCCCCc1ccccc1 (stereo unspecified)	n	n	n	n	-5.5	n
